Data taken from the RNAGym collection of RNA variant scans (doi:10.1126/science.aae0568).
Variants at the floor of the assay were thinned out.

B1: tRNA (parent)
chain: GUUCCGUUGGCGUAAUGGUAACGCGUCUCCCUCCUAAGGAGAAGACUGCGGGUUCGAGUCCCGUACGGAACG

Variants of: B1
Experiment: yeast fitness relative to wild type (ratio to wild type); higher = fitter; tRNA-Arg(CCU), competitive growth, 37 C, YPD
Summary of the method: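 Variants of the tRNA-Arg(CCU) gene were chemically synthesised with a 3% per-site mutation rate across 69 sites and placed at the native genomic locus in Saccharomyces cerevisiae. Six parallel replicates of the pooled strains were competed in YPD at 37°C for 24 hours, and gene amplicons from the start and end populations were read by 100-nucleotide paired-end sequencing. Darwinian fitness relative to wild type was derived from changes in genotype frequencies. Genotypes required ≥ 100 starting reads, and estimates < 0.5 were set to 0.5.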
With GUUGGGUUGGCGUAAUGGUAACGCGUCUCCCUCGUAAGGAGAAGACUGCGGGUUCGGGUCCCGUGUGGAACG the yeast fitness was ≤ 0.5.
GUUGUGUUGGCGUAAUGGUAACGCGUCUCCGUCCUAAGGAAACGACUGCGCGUUCGAGUCCCGUACGGAACG showed a yeast fitness of 0.606.
For GUUGCGUUGGCGUAAUGGUAACGCGUCUCCCUCCUAAGGGGUAGACUGCGGGUUCGAGUCCCGUACGGAACG, the yeast fitness was ≤ 0.5.
Variant GUUGUGUUGGCGUAAUGGUAACGCGUCUCCCUCCUAAGGAGAAGACUGCGGGUUCGAGUCCCGUACGGAACG has a yeast fitness of 0.751.
GUUGUGUUGGCGUAAUGGUAACGCGUCUCCCUCCUAAGGGGAAGACUGCGGGUUCGAGUCCCGUACGGAACG showed a yeast fitness of 0.526.
For GUUGCGUUGGCGUAAUGGUAUCGCGUCACGCUCCUAAGGAGAAGACUGCGGGUUCGAGUCCCGUACGGAACG, the yeast fitness was ≤ 0.5.
With GUUGUGUUGGCGUAAUGGUAACGCGUCUCCCUCCUAAGGAGAAGACUGCGAGCUCGAGUCCUGUACGGAACG the yeast fitness was ≤ 0.5.
In the case of GUUGCGUUGGCGUAAUGGUAACGCGUCUCCCUCCUAAGGAGAAGACUGCGGGUUCGAGUCCCGUGCGGAACG, the yeast fitness is reported as 1.02.
In the case of GUUGCGUUGGCGUAAUGGUAACGCGUCUCCCUCCUAAGGAGAAGACUGCGGGUUCGAGUCCCGUUCGGAACG, the yeast fitness is reported as 0.793.
For GUUGUGUUGGCGUAAUGGUAACGCGUCUCCCUCCUAUGGAGAAGACUGCGGGUUCGAGUCACGUACGGAACG, the yeast fitness was ≤ 0.5.
With GUUGCGUUGGCGUAAUGGUAGCGCGUCUCCCUCUUAAGGAGAACACUGCGGGUUGGAGUCCCGUACGGAACG the yeast fitness was ≤ 0.5.
With GUUGCGUUGGCGUAAUGGUAACGCGUCUCCCUCCUAAGGUGAAGACUGAGGGUUUGAGUCCCGUACGGAACG the yeast fitness was 0.515.
In the case of GUUGGGUUGGCGUAAUGGUAACGCGUCUCCCUCCUAAGAAGAAGACUGAGGGUUCGAGUCCCGUACGGAACG, the yeast fitness is reported as ≤ 0.5.
In the case of GUUGCGUUGGCGUAAUGGUAACGCGUCUCCCUCCUAAGGCGAAGACUGCGGGUUCGAGUCCCGUACGCAACG, the yeast fitness is reported as ≤ 0.5.
GUUGCGUUGGCGUAAUGGUAACGCGUCUCCCUCCUACGGAGAAGACUGCGAGUUCGAGUCCCGUACGGAACG gave a yeast fitness of 0.628.
Work on GUUGUGUUGGCGUAAUGGUAACGCGUCUCCCUCCUAAGGAGAAGACUGCGGGUUUGAGUCCCGUACGGAACG yielded a yeast fitness of 0.544.
For GUUGCGUUGGGGUAAUGGUAACGCGUCUCCCUCCUAAGGAGAAGACUGCGGGUUUGAGUCACGUACGGAACG, the yeast fitness was 0.567.
With GUUGCGUUGGCGUAAUGGUAACGCGUCUCCCUCCUAAGGAGAUGACUGCGGGUUCGAGUCCCGUACGGAUCG the yeast fitness was 0.623.
Work on GUUGAGUUGGCGUAAUGGUAACGUGUCUCCCUCCUAAGGAGAAGACUGCGGGUUCGAGUCUCGUAUGGACCG yielded a yeast fitness of 0.514.
In the case of GUUGUGUUGGUGUAAUGGUAACGCGUCUCCCUCCUAAGGAGAAGACUGCGGGUUCGAGUCCCGUACGGAACG, the yeast fitness is reported as 0.505.
For GUUGCGUUGGCGUAAUGGUAUCGCGUCUCCCUCCUAAGGACAAGACUGCGGGCUCGAGUCCCGUCCGGAACG, the yeast fitness was 0.535.
For GUUGCGUUGGCGUAAUGGUAACGCGUCUCCCUCCUUAGGAGAAGACUGCGGGUUCGAGUCCCGUAGGGAACG, the yeast fitness was ≤ 0.5.
For GUUGCGUUGGCGUAAUGGUAACGCGUCUCCCUCCUUAGGAGAAGAUUGCGGGUUCGAGUCCCGUACGGAACG, the yeast fitness was 0.59.
For GUUGUGUUGGCGUAAUGGUAACGCGUGUCCCUCAUAAGGAGAAGACUGCGGGUUCGAGUCCCGUACGGAACG, the yeast fitness was ≤ 0.5.
For GUUGGGUUGGCGUAAUGGUAACGCGUCUUCCUCCUAAGCAGAAGACUGCGGGUUCGAGUCCCGUACGGAACG, the yeast fitness was ≤ 0.5.
In the case of GUUGCGUUGGAGUAAUGGCAACCCGUCUCCCUCCUAAGGAGAAGACCGCGGGUUCGAGUCCCGUACGGAUCG, the yeast fitness is reported as ≤ 0.5.
For GUUGCGUUGGCGUAAUGGUAACGCGUCUCCCUCCUAAGGGGAAGGCUGCGGGUUCGAGUCCCGUACGGAACG, the yeast fitness was ≤ 0.5.
For GUUGUGUUGGCGUAAUGGUAACGCGUCUCCCUCCUAAGGAGAAGACAGCGGGUUUGCGUCCCGUACGGAACG, the yeast fitness was ≤ 0.5.
For GUUGGGUUGGCGUAAUGGUAACGCGGCUCCCUCCUAAGGAGAAGCCUGCGGGUUCGAGUCUCGUACAGAACG, the yeast fitness was ≤ 0.5.
With GUUGGGUUGGCGUAAUGGUAACGCGUCUACCUCUUAAGGAGUAGACUGCCGGUUCGAGUCCCGUACGGAACG the yeast fitness was 0.531.
Variant GUUGCGUUGGCGUAAUGGUAACGCGUCUCCCUCCUAAGGAGAAGACUGCGGGUUCGAGUCCCGUACGGCACG has a yeast fitness of 0.878.
With GUUGAGUUGGCGUAAUGGUACCGCGUCUCCCUCCUAAGGAGAAGACUGCGGGUACGAGUCCCGUUCGGCACG the yeast fitness was ≤ 0.5.
For GUUGUGUUGGCGUAAUGGUAACGCGUCUCCCUCCUAAGGAGAAGACUGAGGGUUCAAGUCCCCUACGGAACG, the yeast fitness was ≤ 0.5.
With GUUGGGUUGGCGUAAUGGUAACGCGUCUCUUUCCUAAGGAGAAGUCUGCGGGUUCGAGUCCCGUACGGAACG the yeast fitness was ≤ 0.5.
For GUUGCGUUGGCGUAAUGGUAACGCGUCUCCCUCCUAAGGAGAAGUCUCCGGGUUCGAGUCCCGUACGGAACG, the yeast fitness was 0.501.
For GUUGCGUUGGCGUAAUGGUAACGCGUCUCCCUCCUAAGGAGAAGACUGCGGGUUCGAGUCCCGUCCGGCACG, the yeast fitness was ≤ 0.5.
For GUUGCGUUGGCGUAAUGGUAACGCGUCUCCCUCCUAAGGAGAAGUCUCGGGGUUCGAGUCCCGUACGGAACG, the yeast fitness was ≤ 0.5.
For GUUGCGUUGGAGUAAUGGUAACGCGUCUCCCUCCAAAGGAGAAGACUGUGGGUUCGAGGCCCGUACUGAACG, the yeast fitness was 0.554.
In the case of GUUGCGUUGGGGUAAUGGUAACGCGUCUCCCUCCUAAGGAGAAGACUGUGGGUUCGAGUUCCGUACGGAACG, the yeast fitness is reported as ≤ 0.5.
With GUUGUGUUGGCGUAAAGGUAACGCGUCUCCCUCAUAAGGAGAAGACUGCGGGUUCGAGUCCCGUAAGGAACG the yeast fitness was ≤ 0.5.
For GUUGCGUUGGCGUAAUGGUAACGCGUCUCCCUCCUAUGGAGAAGACUGCGGGUUCGACUACCGUACGGAACG, the yeast fitness was ≤ 0.5.
With GUUGCGUUGGCGUAAUGGUAACGCGUCUCCCUCCUAAGGAGGAGUCUGCGGGUCGGAGUCACGUACGGAACG the yeast fitness was ≤ 0.5.
With GUUGUGUUGGCGUAAUGGUAACGCGUCUCCCUCCUAAGGAGAACACUGCGGGUUCGAGUCCCGUACGGAACG the yeast fitness was ≤ 0.5.
For GUUGCGUUGGCGUAAUGGUAACGCGUCUCCCUCCUCGGGAGAAGACUGCGGGUUCGAGUCCCGAACGGAACG, the yeast fitness was ≤ 0.5.
Variant GUUGCGUUGGCGUAAUGGUAACGCGUCUCCCUCCUAAGGAGAAGACUGCGGGUUCGUGUCCCGUACGGAUCG has a yeast fitness of 0.869.
With GUUGUGUUGGCGUAAUGGUAAGGCGUCUCCCUCCUAAGGAGAAGACUGCGGGUUCGAGUCCCGAACGGAACG the yeast fitness was 0.542.
With GUUGCGUUGGAGUAAUGGUAACGCGUCUCCCUCCAAAGGAGAAGGCUGUGGGUUCGAGGCCCGUACUGAACG the yeast fitness was ≤ 0.5.
In the case of GUUGCGUUGGCGUAAUGGUAACGCGUCUCCCUCCUAAGGUGAAGUCUGCGGGUUCGAGUCCCGUACGGAACG, the yeast fitness is reported as 0.546.
GUUGCGUUGGCGUAAUGGUAACGCGUCUCCCUCCUAAGGGGAAGACUGCGGGUUCCAGUCCCGUACGGAACG gave a yeast fitness of 0.537.
For GUUGGGUUGGCGUAAUGGUAACGCGUCUCCCUCCUAAGGAGAGGACUGCGGGUUCGAGUCCCAUACGGAACG, the yeast fitness was ≤ 0.5.
For GUUGCGUUGGCGUAAUGGUAACGCGUCUCCCUCCUAAGGAGAAGACUGCGGGUUCGGGUCUCGUACGGAACG, the yeast fitness was 0.629.
For GUUGUGUUGGCGUAAUGGUAACGCGUCUCCCUCCUAAGGAGAAGACUGCGGGUUCGAAUCCCGUACGGACCG, the yeast fitness was ≤ 0.5.
With GUUGCGUUGGAGUAAUGGUAACGCGUCUCGCUCCUAAGGAGAAGACUGCGGGUUCGAGUCCCGUACAGAACG the yeast fitness was ≤ 0.5.
In the case of GUUGGGUUGACGUAAUGAUAACGCGUCUCCCUCCUAAGGAGAACACUGCGGGUUCGAGUCAUGUAUGGAACG, the yeast fitness is reported as ≤ 0.5.
In the case of GUUGCGUUGGCGUAAUGGUAACGCGUCUCCCUCCUAAGGAGAAGACUGCGGGUUCGUGCCCCGUACAGAACG, the yeast fitness is reported as ≤ 0.5.
GUUGCGUUGGCGUAAUGGUAACGCGUCUCCCUCCUAAGGAGAAGGCUGCGGGUUCGAGUCCCGUACGGAACG showed a yeast fitness of 0.826.
In the case of GUUGCGUUGGCGUAAUGGUAACGCGUCUCCCUCCUAAGGAGUAGACUGCCGGUUCGAGUCCAGUACUGAACG, the yeast fitness is reported as ≤ 0.5.
For GUUGGGUUGGAGUAAUGGUAACGCGUCUCCCUCCUAAGGAGAAGACUGCGGGUUCGAGUCCCGUACGGCCCG, the yeast fitness was ≤ 0.5.
For GUUGGGUUGGCGUAAUGGUAACGCGUCUCCAUCCCAAGGAGAAGACUGCGGGUUCGAGUCCCGUACGGAACG, the yeast fitness was ≤ 0.5.
In the case of GUUGCGUUGGGGUAAUGGUAACGCGUCUCCCUCUUAAAGAGAACACUGCGGGUUCGAGUCCCGUACGGAACG, the yeast fitness is reported as ≤ 0.5.
In the case of GUUGCGUUGGCGUAAUGGUAACGCGUCUCCCUCCUGAGGAGAAGCCUGCGGGUUCGAGUCUGGUACGGAACG, the yeast fitness is reported as ≤ 0.5.
Variant GUUGGGUUGGCGUAAUGGUAACGCGUCUACCUCUUAAGGAGUAGACUGCCGGUUCGAGUCCCGUACGCGACG has a yeast fitness of 0.58.
For GUUGUGUUGGCGUAAUGGUAACGCGUCUCCCUCCUAAGAAGAACACUGCGGGUUCGAGUCCCGUACGGAACG, the yeast fitness was ≤ 0.5.
GUUGCGUUGGCGUAAUGGUAUCGCGUCUCCCUCCUAAGGAGAAGACUGGGGGUUCGAGUCCCGUAGGCAACG showed a yeast fitness of 0.673.
For GUUGCGUUGGAGUAAUGGUAACGCGUCUUCCUUCUAAGGAGAAGACUGCGGGUCCGAGUCCCGUACGGAACG, the yeast fitness was ≤ 0.5.
In the case of GUUGGGUUGGAGUAAUGGUAACGCGUCUCCCUCCUAAAGAGAAGACUGCGGGUUCGAGUCCCGUACAGAACG, the yeast fitness is reported as ≤ 0.5.
With GUUGCGUUGGCGUAAUGGUAACGCGUCUCCCUCCUAAGGUGAAGACUGCGGGUUCGAGUCCCGUACGGAACG the yeast fitness was 0.754.
In the case of GUUGCGUUGGCGUAAUGGUAACGCGUCUCCCUCCUAAGGGGAAGACUGCGGGUUCGAGUCCCGUACGGAACG, the yeast fitness is reported as 0.74.
GUUGCGUUGGAGUAAUGGCAACCCGUCUCCCUCCUAAGGAGAAGACCGCGGGUUCGAGUCCCGUACGGAACG showed a yeast fitness of 0.663.
For GUUGUGUUGGCGUAAUGGUUACGCGUCUCCCUCCUAAGCGGAAGACUGCGGGUUCGAGUCCCGUACGGAUCG, the yeast fitness was ≤ 0.5.
With GUUGAGUUGGCGUAAUGGUAACGCGUAUCCCUCAUAAGGAGUAGACUGCGGGUUCGAGUCCCGUACGGAACG the yeast fitness was ≤ 0.5.
In the case of GUUGUGUUGGCGUAAUGGUAACGCGUCUCCCUCCUAAGGAGAAGACUGAGGGUUCGAGUCCCGUACGGAACG, the yeast fitness is reported as ≤ 0.5.
For GUUGUGUUGGUGUGAUGGUAACGCGUCUCCCUCCUAAGGAGAAGACUGCGGGUUCGAGUCCCGUACGGAACG, the yeast fitness was ≤ 0.5.
In the case of GUUGGGUUGGCGUGAUGGUAACGCGUCUCCCUCCUAAGGAGAGGACUGCGGGUUCGAGUCCCGUACGGAACG, the yeast fitness is reported as ≤ 0.5.
Work on GUUGCGUUGGCGUAAUGGUAACGCGUCUCCCUCCUAGGGAGAAGACUGCGGGUUCGAGUCCCGUACGGAACG yielded a yeast fitness of 0.851.
